Laboratory results: ChEMBL document CHEMBL4725371, “A Novel Redox Modulator Induces a GPX4-Mediated Cell Death That Is Dependent on Iron and Reactive Oxygen Species” (J Med Chem, 2020)
Activity calls are given as the source filed them. No cut-off for these calls is given here.

What was measured:
MIA PaCa-2 [1] = assay: Cytotoxicity against human MIA PaCa-2 cells measured after 72 hrs by MTT assay; type: functional, cell-based; conditions: MIA PaCa-2, 72 h
How it was run: (§1)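 Cells were kept in RPMI 1640 with 10% FBS at 37 °C, 5% CO₂, under 35 passages. Cells were seeded, attached overnight and treated with compound or DMSO for 72 h. MTT was added at 0.3 mg/mL for 3 h, then dissolved in DMSO and read as absorbance at 570 nm. IC50 was fitted from the curve. Values are mean ± sd of three independent experiments.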

PANC-1 [2] = assay: Cytotoxicity against human PANC-1 cells measured after 72 hrs by MTT assay; type: functional, cell-based; conditions: PANC-1, 72 h; how it was run: as §1
BXPC-3 = assay: Cytotoxicity against human BXPC-3 cells measured after 72 hrs by MTT assay; type: functional, cell-based; conditions: BXPC-3, 72 h; how it was run: as §1
[3] = Drug level in mouse plasma treated with QD394 at 500 uM measured after 0.5 hrs by LC-MS/MS analysis
MIA PaCa-2 [4] = assay: Induction of ferroptosis in human MIA PaCa-2 cells assessed as increase in lipid peroxidation at 20 to 40 uM measured after 24 hrs by C11-BODIPY dye based fluorescence assay; type: functional, cell-based; conditions: dose microM 20-40, time 24.0 hrs
How it was run: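 MIA PaCa-2 cells (RPMI 1640, 10% FBS, 37 °C, 5% CO2) exposed to compound for the set time, then 10 μM C11-BODIPY added for 30 min at 37 °C. After two DPBS washes, read in HBSS at 581/591 nm (reduced dye) and 488/510 nm (oxidized dye); emission ratio calculated, unpaired Student's t-test.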

MIA PaCa-2 [5] = assay: Induction of ferroptosis in human MIA PaCa-2 cells assessed as increase in lipid peroxidation at 0.5 uM measured after 24 hrs by C11-BODIPY dye based fluorescence assay; type: functional, cell-based
How it was run: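 MIA PaCa-2 cells were treated for the set time, then given 10 μM C11-BODIPY for 30 min at 37 °C and washed. Fluorescence was read at 581/591 nm (reduced dye) and 488/510 nm (oxidized dye). The intensity ratio was compared by unpaired t-test.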

MIA PaCa-2 [6] = assay: Induction of reactive oxygen species in human MIA PaCa-2 cells assessed as reduction in GSH to GSSG ratio at 1 to 2 uM measured after 2 to 4 hrs by GSH/GSSG-glo assay; type: functional, cell-based; conditions: dose microM 1-2, time hrs 2-4
How it was run: (§2)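 GSH/GSSG-Glo luminescent assay: 15,000–20,000 MIA PaCa-2 cells per well, attached overnight, treated 2 h and 4 h. Cells were lysed with total or oxidized glutathione reagent, then luciferin generation (30 min, room temperature) and detection reagents added. Luminescence was read after 15 min. Ratio was computed from net RLU as (total − GSSG)/(GSSG/2).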

MIA PaCa-2 [7] = assay: Inhibition glutathione synthesis in human MIA PaCa-2 cells at 1 to 2 uM measured after 2 to 4 hrs by GSH/GSSG-glo assay; type: functional, cell-based; conditions: dose microM 1-2, time hrs 2-4; how it was run: as §2
MIA PaCa-2 [8] = assay: Inhibition of colony formation in human MIA PaCa-2 cells at 0.6 uM measured after 7 to 9 days in presence of necroptosis inhibitor necrostatin-1 by crystal violet staining based assay; type: functional, cell-based; conditions: time day 7-9
How it was run: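 Cells seeded overnight in 96-well plates at 300 cells/well (MIA PaCa-2) or 600 cells/well (BxPC-3), in RPMI 1640 with 10% FBS. Inhibitor added 1 h before compound, then continuous exposure for 7–9 days until control wells were 80–90% confluent. Stained with 0.05% crystal violet for 30 min, imaged after overnight drying and quantified.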

MIA PaCa-2 [9] = assay: Down regulation of PNPT1 expression in human MIA PaCa-2 cells at 3 times IC50 measured after 4 hrs by proteomics analysis; type: functional, cell-based
MIA PaCa-2 [10] = assay: Down regulation of LRPPRC expression in human MIA PaCa-2 cells at 3 times IC50 measured after 4 hrs by proteomics analysis; type: functional, cell-based
MIA PaCa-2 [11] = assay: Down regulation of LRPPRC expression in human MIA PaCa-2 cells at 3 times IC50 measured after 4 hrs in presence of NAC by proteomics analysis; type: functional, cell-based
MIA PaCa-2 [12] = assay: Down regulation of PNPT1 expression in human MIA PaCa-2 cells at 3 times IC50 measured after 4 hrs in presence of NAC by proteomics analysis; type: functional, cell-based
MIA PaCa-2 [13] = assay: Down regulation of LRPPRC expression in human MIA PaCa-2 cells at 3 times IC50 measured after 4 hrs in presence of NQO1 inhibitor dicoumarol by proteomics analysis; type: functional, cell-based
MIA PaCa-2 [14] = assay: Down regulation of PNPT1 expression in human MIA PaCa-2 cells at 3 times IC50 measured after 4 hrs in presence of NQO1 inhibitor dicoumarol by proteomics analysis; type: functional, cell-based
PANC-1 [15] = assay: Down regulation of LRPPRC expression in human PANC-1 cells at 3 times IC50 measured after 1 to 24 hrs by proteomics analysis; type: functional, cell-based; conditions: time hrs 1-24
PANC-1 [16] = assay: Down regulation of PNPT1 expression in human PANC-1 cells at 3 times IC50 measured after 1 to 24 hrs by proteomics analysis; type: functional, cell-based; conditions: time hrs 1-24

Structure (SMILES): O=C1C(Nc2ccc(N3CCOCC3)cc2)=CC(=O)c2ncncc21
- IC50 (MIA PaCa-2 [1]): 1500 nM
- IC50 (PANC-1 [2]): 800 nM
- IC50 (BXPC-3): 2300 nM

Structure (SMILES): CN1CCN(c2ccc(NC3=CC(=O)c4ncncc4C3=O)cc2)C(O)C1 (stereo not given)
- Drug uptake [3]: Active

Structure (SMILES): O=C1C(Nc2cccc3c2Cc2ccccc2-3)=CC(=O)c2ncncc21
- IC50 (MIA PaCa-2 [1]): 3100 nM
- IC50 (PANC-1 [2]): 4700 nM
- IC50 (BXPC-3): 4500 nM

Structure (SMILES): O=C1C(Nc2ccc(N3CCCCC3)cc2)=CC(=O)c2ncncc21
- IC50 (MIA PaCa-2 [1]): 2400 nM
- IC50 (PANC-1 [2]): 1400 nM
- IC50 (BXPC-3): 2500 nM

Structure (SMILES): CCOc1ccccc1-n1c(C(C)N2CCN(C(=O)COc3ccc(Cl)cc3)CC2)nc2ccccc2c1=O (stereo not given)
- Activity (MIA PaCa-2 [4]): Active

Structure (SMILES): CN1CCN(c2ccc(NC3C(=O)c4cncnc4C(=O)C3O)cc2)CC1 (stereo not given)
- Drug uptake [3]: Active

Structure (SMILES): CCc1ccc(-c2ccc(NC3=CC(=O)c4ncncc4C3=O)cc2)cc1
- IC50 (MIA PaCa-2 [1]): 1500 nM
- IC50 (PANC-1 [2]): 2300 nM
- IC50 (BXPC-3): 1600 nM

Structure (SMILES): O=C1C(Nc2ccc(-c3cc(Cl)cc(Cl)c3)cc2)=CC(=O)c2ncncc21
- IC50 (MIA PaCa-2 [1]): 3100 nM
- IC50 (PANC-1 [2]): 1900 nM
- IC50 (BXPC-3): 3300 nM

Structure (SMILES): COC(=O)c1ccc([C@H]2c3[nH]c4ccccc4c3C[C@H](C(=O)OC)N2C(=O)CCl)cc1
- Activity (MIA PaCa-2 [5]): Active

Structure (SMILES): CC(=O)c1cc2c(o1)C(=O)c1ccccc1C2=O
- Activity (MIA PaCa-2 [6]): Active
- inhibition (MIA PaCa-2 [7]): Active
- inhibition (MIA PaCa-2 [8]): inactive
- Activity (MIA PaCa-2 [9]): Active
- Activity (MIA PaCa-2 [10]): Active
- Activity (MIA PaCa-2 [11]): Active
- Activity (MIA PaCa-2 [12]): Active
- Activity (MIA PaCa-2 [13]): inactive
- Activity (MIA PaCa-2 [14]): inactive
- Activity (PANC-1 [15]): inactive
- Activity (PANC-1 [16]): inactive
